Data reported in publication PMC4436074 (mBio, 2015).
Structures can show the parent of a compound that is named as a salt. Where two headings read alike, the source gives them in different places.

Legend:
RopB = experiment: PspeB-luxAB reporter, NZ131; assay type: cell-based, S. pyogenes; details: C medium; 10 µM CsA or valspodar; 300 mM NaCl
Outline: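 PspeB-luxAB reporter (speB upstream region–luxAB, integrated) grown in C medium to exponential phase (OD600 0.1). Test compound added at 10 µM; 300 mM NaCl used as the suppressing condition. Decanal vapour supplied; 37°C with shaking. OD600 and luminescence read every 15 min for 8 h; relative luminescence taken as maximum cps/OD600.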

Rgg3 = assay type: binding, Streptococcus pyogenes; details: HTS, duplicate; 0.1 µl of 10 mM compound in 30 µl; 180 nM His6-Sumo-Rgg3, 10 nM FITC-SHP2-C8
Outline: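 Approved-drug library (1,280 compounds, DMSO stocks) pinned into assay mix of 1× PBS, 0.1 mg/ml BSA, 0.01% Triton X-100 and 5 mM DTT. Plates were shaken 20 s, then held 15 min at room temperature, and polarization was read at ex 485/em 535 nm. Each plate had 32 DMSO negative-control wells and 32 unlabeled SHP2-C8 (1 mM stock) positive-control wells. % inhibition was scaled between the per-plate control means, and plate Z′ was computed.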

ComR [1] = biological target: T1, ComR (Streptococcus mutans serotype c, UniProt Q8DWI6); assay type: binding, S. mutans; details: read-out: ComR Avg % inhibition
T1 sequence (Q8DWI6 1-304): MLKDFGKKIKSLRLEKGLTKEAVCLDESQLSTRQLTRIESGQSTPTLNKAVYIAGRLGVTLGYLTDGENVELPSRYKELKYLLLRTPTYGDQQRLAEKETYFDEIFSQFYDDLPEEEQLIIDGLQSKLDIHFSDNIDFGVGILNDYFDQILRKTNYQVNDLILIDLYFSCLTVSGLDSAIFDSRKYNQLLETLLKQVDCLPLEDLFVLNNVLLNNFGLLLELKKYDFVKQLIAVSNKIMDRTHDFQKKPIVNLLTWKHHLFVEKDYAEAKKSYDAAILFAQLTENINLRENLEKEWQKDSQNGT

[2] = test system: Rgg2/3-regulated promoter Pshp2-luxAB (BNL148); experiment: Pshp2-luxAB luciferase reporter assay, strain BNL148, sSHP2-C8 induced; assay type: cell-based, S. pyogenes; details: for inhibition of SHP-induced light production (transcription): 10 µM compound with 10 nM SHP2-C8, BNL148; for IC50: Streptococcus pyogenes
S. pyogenes cultures = experiment: Bacterial growth curves; assay type: cell-based; details: 10 µM compound with 10 nM sSHP2-C8, 37°C
Outline: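 S. pyogenes grown at 37°C in chemically defined medium (CDM) to OD600 0.1, then given 10 nM SHP2-C8 alone or with 10 µM test compound. OD600 read every 30 min for 8 h.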

Rgg2 = experiment: Pshp2-luxAB luciferase reporter assay, Δrgg3 strain BNL178; assay type: cell-based, S. pyogenes
Outline: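 Pshp2-luxAB reporter strains grown in CDM to exponential phase (OD600 0.1). Cultures dispensed into wells with 10 nM SHP2-C8 alone or with test compound: 10 µM for the Δrgg3 strain BNL178, 5 µM CsA for the other strains. Decanal (1% in mineral oil) supplied as vapour; plate sealed and shaken continuously at 37°C. OD600 and luminescence read every 15 min for 8 h; relative luminescence taken as maximum cps/OD600.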

[3] = test system: ComR-XIP QS system, PsigX-luxAB; experiment: PsigX-luxAB reporter; assay type: cell-based, S. pyogenes; details: 10 µM compound, 100 nM XIP, MGAS315(pWAR200)
Outline: (§1)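 PsigX-luxAB reporter strains grown in CDM to OD600 0.1 and incubated with 10 µM test compound plus 100 nM XIP. Decanal (1% in mineral oil) supplied as vapour; sealed plate shaken at 37°C. OD600 and luminescence read every 15 min for 8 h; relative luminescence taken as maximum cps/OD600.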

[4] = test system: ComR-XIP QS system, PsigX-luxAB; experiment: PsigX-luxAB reporter; assay type: cell-based, S. mutans; details: 10 µM compound, 100 nM XIP, UA159(pWAR304)
Outline: as §1

[5] = test system: S. pyogenes strain NZ131 biofilm; experiment: SHP-dependent biofilm assay, crystal violet staining, strain NZ131; assay type: cell-based; details: 10 nM SHP2-C8, 20 h
Outline: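 NZ131 grown overnight in THY at 30°C, diluted 1:100 into CDM, grown at 37°C to late exponential phase, back-diluted to OD600 0.02 in CDM with 10 nM SHP2-C8 and 2-fold dilutions of test compound (5 to 0.156 µM); 0.1% DMSO controls. At OD600 ~0.1 plated in duplicate, 20 h at 37°C, 5% CO2. Saline wash, dry-fixed, 0.2% crystal violet, A595; ≥3 independent experiments, standard errors.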

[6] = test system: Rgg-SHP quorum-sensing pathway, Pshp-luxAB; experiment: Pshp-luxAB reporter in S. agalactiae A909; assay type: cell-based; details: S. agalactiae (GBS), 5 µM antagonist
Outline: (§2)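 Reporter strains carry shp-promoter–luxAB fusions on a pLZ12-spec plasmid: Pshp1520 in GBS A909, Pshp2 in GGS, Pshp3 in S. porcinus. S. porcinus was given synthetic SHP. Strains grown in CDM to OD600 0.1 and exposed to 5 µM antagonist. Decanal (1% in mineral oil) supplied as vapour. OD600 and luminescence read at 37°C every 15 min for 8 h; relative luminescence taken as maximum cps/OD600.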

[7] = test system: Rgg-SHP quorum-sensing pathway, Pshp-luxAB; experiment: Pshp-luxAB reporter in S. dysgalactiae GGS-LT1; assay type: cell-based; details: 5 µM antagonist
Outline: as §2

[8] = test system: Rgg-SHP quorum-sensing pathway, Pshp-luxAB; experiment: Pshp-luxAB reporter in S. porcinus NCTC 10999; assay type: cell-based; details: 5 µM antagonist
Outline: as §2

ComR [9] = biological target: T1, ComR; assay type: binding, S. mutans; details: competition with FITC-XIP
FITC-XIP (S. mutans) = experiment: fluorescence polarisation
[10] = biological target: FITC-SHP2-C8 (Streptococcus pyogenes); experiment: fluorescence polarisation
[11] = biological target: His6-SUMO-Rgg3 (Streptococcus pyogenes); experiment: fluorescence polarisation
[12] = read-out: IC50, luciferase assay dose-response

Molecule: [Cl-].[Na+] [NaCl]
- effect on activation of PspeB (luciferase activity) (RopB): abolished luciferase activity

Molecule: CCCc1nc(C(C)(C)O)c(C(=O)O)n1Cc1ccc(-c2ccccc2-c2nnn[nH]2)cc1 [Olmesartan]
- Rgg3 Avg % inhibition (Rgg3): 73%
- inhibition (ComR [1]): 1%
- inhibition of SHP-induced light production (transcription) [2]: less than 50%

Molecule: CC(C)(C)NC(=O)[C@@H]1C[C@@H]2CCCC[C@@H]2CN1C[C@@H](O)[C@H](Cc1ccccc1)NC(=O)[C@H](CC(N)=O)NC(=O)c1ccc2ccccc2n1 [Saquinavir mesylate]
- Rgg3 Avg % inhibition (Rgg3): 84%
- inhibition (ComR [1]): 13%
- IC50 [2, 12]: > 10000 nM

Molecule: CCC(C)(C)C(=O)O[C@H]1C[C@@H](C)C=C2C=C[C@H](C)[C@H](CC[C@@H]3C[C@@H](O)CC(=O)O3)[C@H]21 [Simvastatin]
- Rgg3 Avg % inhibition (Rgg3): 85%
- inhibition (ComR [1]): 10%
- inhibition of SHP-induced light production (transcription) [2]: less than 50%
- IC50 [2, 12]: > 10000 nM
- effect on culture growth (S. pyogenes cultures): inhibited culture growth

Molecule: CCCc1nc2c(C)cc(-c3nc4ccccc4n3C)cc2n1Cc1ccc(-c2ccccc2C(=O)O)cc1 [Telmisartan]
- Rgg3 Avg % inhibition (Rgg3): 99%
- inhibition (ComR [1]): 3%
- inhibition of SHP-induced light production (transcription) [2]: less than 50%

Molecule: C/C=C/C[C@@H](C)C(=O)[C@H]1C(=O)N[C@@H](C(C)C)C(=O)N(C)CC(=O)N(C)[C@@H](CC(C)C)C(=O)N[C@@H](C(C)C)C(=O)N(C)[C@@H](CC(C)C)C(=O)N[C@@H](C)C(=O)N[C@H](C)C(=O)N(C)[C@@H](CC(C)C)C(=O)N(C)[C@@H](CC(C)C)C(=O)N(C)[C@@H](C(C)C)C(=O)N1C [Valspodar, [3′-keto-Bmt1-Val2]-cyclosporine]
- inhibition of SHP-induced light production (transcription) [2]: completely abolished light production
- IC50 ([2]; read-out: IC50 (nM), luciferase assay dose-response): 252 nM
- IC50 [2, 12]: 500 nM
- inhibition of transcription in strain with only Rgg2 present (Rgg2): effective at inhibiting transcription
- effect on culture growth (S. pyogenes cultures): do not display toxic effects on GAS growth
- effect on light production of PsigX-luxAB [3]: not affected
- effect on light production of PsigX-luxAB [4]: not affected
- effect on activation of PspeB (luciferase activity) (RopB): unable to block activation of PspeB
- concentration sufficient to prevent SHP-dependent biofilm development [5]: 0.312 µM
- fold inhibition of light production [6]: at least 5 fold
- fold inhibition of light production [7]: at least 5 fold
- fold inhibition of light production ([8]; S. porcinus (GES), sSHP stimulated): at least 5 fold
- effect on the S. porcinus strain (in words) ([8]; S. porcinus): only a moderate effect
- binding to ComR (ComR [9]): did not bind to ComR

Molecule: His6-ComR (S. mutans UA159) (receptor)
- Kd (FITC-XIP (S. mutans)): 1000 nM

Molecule: His6-SUMO-Rgg3 (receptor)
- Kd [10]: 160 nM

Molecule: DILIIVGG [SHP2-C8 (unlabeled synthetic peptide)]
- Kd [11]: 220 nM
